Test results from ChEMBL document CHEMBL2407080, “Synthesis and antifungal activities of cyclic octa-lipopeptide burkholdine analogues” (2013).
In brackets after ≈: the same amount, converted by molar mass.

Legend:
Assay type in all cases: functional
Saccharomyces cerevisiae = experiment: Antifungal activity against Saccharomyces cerevisiae X2180-1A after 24 hrs by two-fold serial dilution method
How it was run: (§1)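 Broth twofold serial dilution MIC. Organisms were pre-grown 2 days in YPD broth, and the assay was run in YPD. Compound started at […] in medium with 0.1% DMSO, then serially diluted twofold. Each well was inoculated with about 5.0 × 10³ cells and incubated 24 h at 30 °C. MIC is the lowest concentration with no visible growth.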

Aspergillus oryzae = experiment: Antifungal activity against Aspergillus oryzae 1-Murasaki-1 after 24 hrs by two-fold serial dilution method; conditions: 1-Murasaki-1, 24 h; how it was run: as §1
[1] = Antifungal activity against Candida viswanathii NBRC10321 after 24 hrs by two-fold serial dilution method; how it was run: as §1

## C[C@@H]1[C@H](O)[C@@H](C)/C=C/C=C/C=C/C=C/C=C/C=C/C=C/[C@H](O[C@@H]2O[C@H](C)[C@@H](O)[C@H](N)[C@@H]2O)C[C@@H]2O[C@](O)(C[C@@H](O)C[C@@H](O)[C@H](O)CC[C@@H](O)C[C@@H](O)CC(=O)O[C@H]1C)C[C@H](O)[C@H]2C(=O)O [AMPHOTERICIN B]
Saccharomyces cerevisiae
  MIC: 0.8 mg/L (≈ 0.866 µM)

## CCCCCCCCCCCCNC(=O)[C@H]1CC(=O)N[C@H](CO)C(=O)N[C@H](Cc2ccc(O)cc2)C(=O)N[C@H](CC(N)=O)C(=O)NCC(=O)N[C@@H](CC(N)=O)C(=O)N[C@@H](CO)C(=O)N[C@@H](CC(N)=O)C(=O)N1
Aspergillus oryzae
  MIC: 800 mg/L (≈ 785 µM)
[1]
  MIC: > 800 mg/L
Saccharomyces cerevisiae
  MIC: 400 mg/L (≈ 392 µM)

## CCCCCCCCCCCCNC(=O)[C@H]1CC(=O)N[C@H](CO)C(=O)N[C@@H](Cc2ccc(O)cc2)C(=O)N[C@@H](CC(N)=O)C(=O)NCC(=O)N[C@@H](CC(N)=O)C(=O)N[C@@H](CO)C(=O)N[C@@H](CC(N)=O)C(=O)N1
Aspergillus oryzae
  MIC: > 800 mg/L
[1]
  MIC: > 800 mg/L
Saccharomyces cerevisiae
  MIC: 400 mg/L (≈ 392 µM)

## CCCCCCCCCCCCNC(=O)[C@H]1CC(=O)N[C@@H](CO)C(=O)N[C@@H](Cc2ccc(O)cc2)C(=O)N[C@H](CC(N)=O)C(=O)NCC(=O)N[C@@H](CC(N)=O)C(=O)N[C@@H](CO)C(=O)N[C@@H](CC(N)=O)C(=O)N1
Aspergillus oryzae
  MIC: 800 mg/L (≈ 785 µM)
[1]
  MIC: > 800 mg/L
Saccharomyces cerevisiae
  MIC: 800 mg/L (≈ 785 µM)

## NC(=O)C[C@@H]1NC(=O)CNC(=O)[C@H](CC(N)=O)NC(=O)[C@H](Cc2ccc(O)cc2)NC(=O)[C@H](CO)NC(=O)CCNC(=O)[C@H](CC(N)=O)NC(=O)[C@H](CO)NC1=O
Aspergillus oryzae
  MIC: > 800 mg/L
[1]
  MIC: 800 mg/L (≈ 990 µM)
Saccharomyces cerevisiae
  MIC: > 800 mg/L

## CCCCCCCCCCCCNC(=O)[C@@H]1CC(=O)N[C@@H](CO)C(=O)N[C@H](Cc2ccc(O)cc2)C(=O)N[C@H](CC(N)=O)C(=O)NCC(=O)N[C@@H](CC(N)=O)C(=O)N[C@@H](CO)C(=O)N[C@@H](CC(N)=O)C(=O)N1
Aspergillus oryzae
  MIC: 400 mg/L (≈ 392 µM)
[1]
  MIC: > 800 mg/L
Saccharomyces cerevisiae
  MIC: 800 mg/L (≈ 785 µM)

## CCCCCCCCCCCCNC(=O)[C@H]1CC(=O)N[C@H](CO)C(=O)N[C@@H](Cc2ccc(O)cc2)C(=O)N[C@H](CC(N)=O)C(=O)NCC(=O)N[C@@H](CC(N)=O)C(=O)N[C@@H](CO)C(=O)N[C@@H](CC(N)=O)C(=O)N1
Aspergillus oryzae
  MIC: 400 mg/L (≈ 392 µM)
[1]
  MIC: > 800 mg/L
Saccharomyces cerevisiae
  MIC: 400 mg/L (≈ 392 µM)

## CCCCCCCCCCCCNC(=O)[C@@H]1CC(=O)N[C@@H](CO)C(=O)N[C@H](Cc2ccc(O)cc2)C(=O)N[C@@H](CC(N)=O)C(=O)NCC(=O)N[C@@H](CC(N)=O)C(=O)N[C@@H](CO)C(=O)N[C@@H](CC(N)=O)C(=O)N1
Aspergillus oryzae
  MIC: 400 mg/L (≈ 392 µM)
[1]
  MIC: 800 mg/L (≈ 785 µM)
Saccharomyces cerevisiae
  MIC: > 800 mg/L

## CCCCCCCCCCCCNC(=O)[C@@H]1CC(=O)N[C@@H](CO)C(=O)N[C@@H](Cc2ccc(O)cc2)C(=O)N[C@H](CC(N)=O)C(=O)NCC(=O)N[C@@H](CC(N)=O)C(=O)N[C@@H](CO)C(=O)N[C@@H](CC(N)=O)C(=O)N1
Aspergillus oryzae
  MIC: 400 mg/L (≈ 392 µM)
[1]
  MIC: 800 mg/L (≈ 785 µM)
Saccharomyces cerevisiae
  MIC: > 800 mg/L

## CCCCCCCCCCCCNC(=O)[C@H]1CC(=O)N[C@H](CO)C(=O)N[C@H](Cc2ccc(O)cc2)C(=O)N[C@@H](CC(N)=O)C(=O)NCC(=O)N[C@@H](CC(N)=O)C(=O)N[C@@H](CO)C(=O)N[C@@H](CC(N)=O)C(=O)N1
Aspergillus oryzae
  MIC: 800 mg/L (≈ 785 µM)
[1]
  MIC: > 800 mg/L
Saccharomyces cerevisiae
  MIC: 800 mg/L (≈ 785 µM)

## CCCCCCCCCCCCNC(=O)[C@H]1CC(=O)N[C@@H](CO)C(=O)N[C@@H](Cc2ccc(O)cc2)C(=O)N[C@@H](CC(N)=O)C(=O)NCC(=O)N[C@@H](CC(N)=O)C(=O)N[C@@H](CO)C(=O)N[C@@H](CC(N)=O)C(=O)N1
Aspergillus oryzae
  MIC: > 800 mg/L
[1]
  MIC: > 800 mg/L
Saccharomyces cerevisiae
  MIC: 200 mg/L (≈ 196 µM)

## CCCCCCCCCCCCNC(=O)[C@@H]1CC(=O)N[C@H](CO)C(=O)N[C@H](Cc2ccc(O)cc2)C(=O)N[C@H](CC(N)=O)C(=O)NCC(=O)N[C@@H](CC(N)=O)C(=O)N[C@@H](CO)C(=O)N[C@@H](CC(N)=O)C(=O)N1
Aspergillus oryzae
  MIC: 50 mg/L (≈ 49.1 µM)
[1]
  MIC: 800 mg/L (≈ 785 µM)
Saccharomyces cerevisiae
  MIC: 25 mg/L (≈ 24.5 µM)

## NC(=O)C[C@@H]1NC(=O)CNC(=O)[C@@H](CC(N)=O)NC(=O)[C@H](Cc2ccc(O)cc2)NC(=O)[C@@H](CO)NC(=O)CCNC(=O)[C@H](CC(N)=O)NC(=O)[C@H](CO)NC1=O
Aspergillus oryzae
  MIC: > 800 mg/L
[1]
  MIC: > 800 mg/L
Saccharomyces cerevisiae
  MIC: 800 mg/L (≈ 990 µM)

## CCCCCCCCCCCCNC(=O)[C@@H]1CC(=O)N[C@H](CO)C(=O)N[C@H](Cc2ccc(O)cc2)C(=O)N[C@@H](CC(N)=O)C(=O)NCC(=O)N[C@@H](CC(N)=O)C(=O)N[C@@H](CO)C(=O)N[C@@H](CC(N)=O)C(=O)N1
Aspergillus oryzae
  MIC: 800 mg/L (≈ 785 µM)
[1]
  MIC: > 800 mg/L
Saccharomyces cerevisiae
  MIC: > 800 mg/L

## CCCCCCCCCCCCNC(=O)[C@@H]1CC(=O)N[C@H](CO)C(=O)N[C@@H](Cc2ccc(O)cc2)C(=O)N[C@@H](CC(N)=O)C(=O)NCC(=O)N[C@@H](CC(N)=O)C(=O)N[C@@H](CO)C(=O)N[C@@H](CC(N)=O)C(=O)N1
Aspergillus oryzae
  MIC: > 800 mg/L
[1]
  MIC: > 800 mg/L
Saccharomyces cerevisiae
  MIC: 400 mg/L (≈ 392 µM)

## CCCCCCCCCCC[C@H](O)[C@H](O)[C@H](O)C[C@H]1CC(=O)N[C@@H](CO)C(=O)N[C@H]([C@H](O)c2ccc(O)cc2)C(=O)N[C@H](CC(N)=O)C(=O)NCC(=O)N[C@@H](CC(N)=O)C(=O)N[C@@H](CO)C(=O)N[C@@H]([C@H](O)C(N)=O)C(=O)N1
Saccharomyces cerevisiae
  MIC: 1.6 mg/L (≈ 1.46 µM)

## CCCCCCCCCCCCNC(=O)[C@H]1CC(=O)N[C@@H](CO)C(=O)N[C@H](Cc2ccc(O)cc2)C(=O)N[C@@H](CC(N)=O)C(=O)NCC(=O)N[C@@H](CC(N)=O)C(=O)N[C@@H](CO)C(=O)N[C@@H](CC(N)=O)C(=O)N1
Aspergillus oryzae
  MIC: > 800 mg/L
[1]
  MIC: > 800 mg/L
Saccharomyces cerevisiae
  MIC: 800 mg/L (≈ 785 µM)

## CCCCCCCCCCCCNC(=O)[C@@H]1CC(=O)N[C@@H](CO)C(=O)N[C@@H](Cc2ccc(O)cc2)C(=O)N[C@@H](CC(N)=O)C(=O)NCC(=O)N[C@@H](CC(N)=O)C(=O)N[C@@H](CO)C(=O)N[C@@H](CC(N)=O)C(=O)N1
Aspergillus oryzae
  MIC: 200 mg/L (≈ 196 µM)
[1]
  MIC: > 800 mg/L
Saccharomyces cerevisiae
  MIC: 800 mg/L (≈ 785 µM)

## NC(=O)C[C@@H]1NC(=O)CNC(=O)[C@@H](CC(N)=O)NC(=O)[C@@H](Cc2ccc(O)cc2)NC(=O)[C@@H](CO)NC(=O)CCNC(=O)[C@H](CC(N)=O)NC(=O)[C@H](CO)NC1=O
Aspergillus oryzae
  MIC: 800 mg/L (≈ 990 µM)
[1]
  MIC: > 800 mg/L
Saccharomyces cerevisiae
  MIC: 800 mg/L (≈ 990 µM)

## CCCCCCCCCCCCNC(=O)[C@H]1CC(=O)N[C@@H](CO)C(=O)N[C@H](Cc2ccc(O)cc2)C(=O)N[C@H](CC(N)=O)C(=O)NCC(=O)N[C@@H](CC(N)=O)C(=O)N[C@@H](CO)C(=O)N[C@@H](CC(N)=O)C(=O)N1
Aspergillus oryzae
  MIC: 100 mg/L (≈ 98.1 µM)
[1]
  MIC: > 800 mg/L
Saccharomyces cerevisiae
  MIC: 50 mg/L (≈ 49.1 µM)

## CCCCCCCCCCCCNC(=O)[C@@H]1CC(=O)N[C@H](CO)C(=O)N[C@@H](Cc2ccc(O)cc2)C(=O)N[C@H](CC(N)=O)C(=O)NCC(=O)N[C@@H](CC(N)=O)C(=O)N[C@@H](CO)C(=O)N[C@@H](CC(N)=O)C(=O)N1
Aspergillus oryzae
  MIC: 100 mg/L (≈ 98.1 µM)
[1]
  MIC: 400 mg/L (≈ 392 µM)
Saccharomyces cerevisiae
  MIC: 50 mg/L (≈ 49.1 µM)
